Assay: Toxicity liver stage against HepG2, at 10uM
Assay type: cell-based
Design: test concentration 10 uM, cell line HepG2-A16-CD81EGFP
Settings: human, HepG2-A16-CD81EGFP cells; read-out: INHIBITION
Method in brief: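 Uninfected HepG2-A16-CD81EGFP cells, 3 × 10^3 per well, 1536-well, plated on prespotted compound at 10 μM final, parasite-free screening media added to match infected plates; puromycin 10 μM positive, DMSO 0.5% negative; run in parallel with 48 h PbLuc assay at 37 °C, 5% CO2; viability by CellTiter-Glo luminescence, normalized to controls.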

Compound	cytotoxicity at 10 µM
COCCCNc1c(-c2ccc(C)cc2)c(=O)c1=O	12.5%
CC(=O)c1cn(CC(=O)N[C@H](C(=O)O)C(C)C)c2ccccc12	-7.06%
COCCc1nnc(NC(=O)Cc2ccccc2Cl)o1	-6.95%
COCC(=O)N1CCC2(CC1)CCn1c(-c3cccc(OC)c3)cnc12	-5.21%
Cn1cc(CN2CCC3(CC2)CC(=O)Nc2ccccc23)cn1	8.49%
Cc1cc2nc(SCC(=O)N3CCCCC3)n(C)c(=O)c2[nH]1	5.56%
C[C@H](NC(=O)Cc1csc(-c2cccc(Cl)c2)n1)C(=O)O	1.25%
COc1ccc2c(ccn2CCN)c1	-0.73%
O=C(NC1CC1)c1ccc2ccc(N3CCN(CC4CC4)CC3)n2c1	1.26%
Cc1nc(N2CCCC2)nc2c1CN(C(=O)N1CCOCC1)CC2	6.17%
Cn1cc(CN2CCCn3cnc(COCC4CC4)c3C2)cn1	-6.66%
O=C(CSc1ccccn1)NCc1ccc2c(c1)CCC(=O)N2	20%
Cc1cccc2c1cnn2CCCNC(=O)c1ccnn1C	13.4%
Cc1nn(C)c(C)c1-c1ccc(=O)n(C(C)C(=O)NC2CCCC2)n1 (stereo not given)	5.97%
Cc1ccc(CC2COCCN(Cc3ccccc3)C2)nc1 (stereo not given)	8.3%
COc1ccc(C2CNCCN2C(=O)c2cccc3cccnc23)cc1 (stereo not given)	-4.48%
CNc1ncc(C(=O)N2CCOC(C(=O)N3CCCCCC3)C2)cn1 (stereo not given)	-8.29%
COCCN(Cc1ccccn1)C(=O)CC1OCCc2sccc21 (stereo not given)	-54.8%
Cc1cnn(CC(C)NCC(=O)NC2CCOCC2)c1 (stereo not given)	15.6%
NC(=O)N1CCC(NCc2cc(Br)ccc2Cl)CC1	-6.43%
N#Cc1c(CN2CCCC2Cn2cccn2)cn2ccccc12 (stereo not given)	-4.67%
CC(C)OCCC(=O)NS(=O)(=O)N1CCOc2ccccc21	-0.955%

Compound	cytotoxicity at 10 µM
CN(Cc1cc(Cl)cc2cccnc12)CC1CCN(CCO)CC1	-5.2%
Cc1ncncc1C(=O)N1CCCN(Cc2ncc(Cl)n2C)CC1	6.45%
CNC(=O)NCC(=O)N(C)C(c1ccc(Cl)cc1)c1cccnc1 (stereo not given)	9.61%
Cc1ccccc1C(C#N)NC(=O)c1cccc2c1OCCO2 (stereo not given)	-3.38%
CC(C)N1CCC(O)(CNC(=O)CC2OCCc3ccccc32)CC1 (stereo not given)	5.02%
COCCCC(=O)Nc1cccnc1N1CCCCC1	-6.34%
CS(=O)(=O)c1ccccc1NC(=O)N[C@@H]1c2ccccc2C[C@@H]1O	-42.2%
O=C(NCc1nc(C2CC2)no1)N1CCOC(c2ccccc2F)C1 (stereo not given)	-53.7%
CC(Oc1cc(Cl)cc(Cl)c1)C(=O)NCCS(N)(=O)=O (stereo not given)	-11.7%
CCN(CC)Cc1ccccc1NCc1c(C)noc1C	-2.04%
Cc1n[nH]c(C2CN(C(=O)c3csnn3)CCO2)n1 (stereo not given)	2.74%
CN(Cc1nnc(C2CC2)n1C)C1CCN(CCc2ccccc2)C1 (stereo not given)	2.03%
CCC(C#N)NC(=O)COC1CCCCC1 (stereo not given)	5.48%
CCOc1ccccc1C(CC(=O)N(C)c1ccccc1)NC(C)=O (stereo not given)	-8.28%
CC(NCC1CCN(CCO)CC1)c1ccc(F)c(Cl)c1 (stereo not given)	-9.04%
Cn1cc(CNC2CCS(=O)(=O)C2)c(-c2cc3ccccc3o2)n1 (stereo not given)	-39.1%
COCCn1ccc(NC(=O)CNC(=O)CC(C)(C)C)n1	17.3%
c1ccc(-c2cnc(CNC3CCc4ncnn4C3)o2)cc1 (stereo not given)	-3.78%
O=C(CN1CCOc2ccc(Cl)cc21)NCCCn1ccnc1	-7.49%
CC(C)Cc1nc(CN(C)CCOc2ccccc2F)no1	-0.731%
O=S(=O)(NC1CCCCC12OCCO2)c1ccc2c(c1)OCCO2 (stereo not given)	-0.839%
COCCCN(Cc1ccc(F)cc1Cl)C1CCS(=O)(=O)C1 (stereo not given)	13.7%

Compound	cytotoxicity at 10 µM
CC(CCN1CCOCC1)NC(=O)c1cccc(C(F)(F)F)c1F (stereo not given)	-44.8%
Cn1c(CC2CCS(=O)(=O)C2)nnc1SCCOc1ccccc1F (stereo not given)	-6.82%
CCS(=O)(=O)NC(C(=O)NC)c1ccc(F)c(F)c1 (stereo not given)	-9.06%
N#Cc1cc(NC(=O)c2ccsc2)ccc1N1CCC(O)CC1	4.77%
c1cnnc(N2CCCC2CNCc2nc3ccccc3o2)c1 (stereo not given)	-10.9%
Cc1cnc(C(=O)N2CCCN(Cc3csc(C)n3)CC2)cn1	-16%
COc1cccc(CN(C)S(=O)(=O)N2CCOCC2)c1	-8.62%
CS(=O)(=O)NCC1CCCCN1C(=O)Nc1cccnc1N1CCCC1 (stereo not given)	-3.45%
Cc1ccc(S(=O)(=O)NC(=O)c2c(C)noc2C(C)C)cc1C	-9.11%
O=C(NC1CC2(CCN(CCO)CC2)Oc2ccccc21)c1csnn1 (stereo not given)	-101%
Cc1ccc(CN2CCCC23CCN(S(=O)(=O)c2ccccc2)C3)o1 (stereo not given)	0.642%
CN1C(=O)C2(CCN(CCO)C2)c2ccccc21 (stereo not given)	5.84%
CCCc1ccc(CN2CCC3(CCC(=O)N(CCCOC)C3)CC2)o1	-1.53%
COc1ccc(CCCN2C(=O)O[C@@H]3CN(C4CCOCC4)C[C@@H]32)cc1	-1.47%
O=C(c1cccc(C2CCNC2)c1)N1CCC(N2CCC(O)CC2)CC1 (stereo not given)	2.18%
CCN(C)CC(=O)N1CCN(Cc2ccccc2)[C@@H]2CS(=O)(=O)C[C@@H]21	-5.18%
O=C(c1ccc(-n2cnnc2)cc1Cl)N1CCCC2(CCNC2)C1 (stereo not given)	-5.32%
N#Cc1ccccc1C(=O)N1C[C@@H](CN2CCOCC2)[C@@H](CO)C1	-1.06%
O=C(c1ccccn1)C1CCCN(c2nccc(CCC(F)(F)F)n2)C1 (stereo not given)	-4.27%
O=C(NCCc1cccnc1)C1CCCN(Cc2ccco2)C1 (stereo not given)	-3.98%
Cc1csc(CN(C)C(=O)c2cccc(CCC(C)(C)O)c2)n1	-2.32%
CCc1cc(CN(C)C(=O)c2cnc3c(c2)nc(N)n3CC)on1	1.3%

Compound	cytotoxicity at 10 µM
CNc1ncc(CN(C)C(=O)c2ccccc2C2CCNC2)cn1 (stereo not given)	0.272%
Cc1ccc(C(=O)N2CCC(c3nccn3Cc3ccncc3)CC2)s1	1.2%
CCOCc1nc2c(c(N3CCCn4nc(C)cc4C3)n1)CCNCC2	11.3%
COc1cccc(-c2noc(-c3ccc(NCC(C)C)nc3)n2)c1OC	-12.2%
Cc1cnc(C(=O)N2CCN(C(=O)C(C)C)[C@@H]3CS(=O)(=O)C[C@@H]32)cn1	7.91%
CCC[C@H]1CN(S(C)(=O)=O)C[C@@H]1NC(=O)COC(C)C	-1.09%
c1ccc(OCCSC2=NCCN2)cc1	1.52%
Cc1cc(N2CCN(C(=O)CCc3scnc3C)CC2)cc(C)n1	-48.4%
CC(C)[C@H]1COC(=O)N1Cc1nccn1C1CC1	-15.4%
O=C(CCC1CCN(C2CSCCSC2)CC1)NCC1CCCO1 (stereo not given)	6.5%
CC(=O)NCC1CCC2(CCN(c3ncnc4oc(C)nc34)CC2)O1 (stereo not given)	1.32%
CC(=O)N[C@@H]1CN(c2nc(C(N)=O)cs2)C[C@H]1c1ccc(C)o1	-41.2%
Cn1ccnc1CN(CCO)C(=O)C1CCN(C(=O)C2CC2)CC1	2.55%
Cc1cc(C)c2c(NC(C)c3nncn3C3CCCC3)ncnc2n1 (stereo not given)	5.01%
COCC1CCN(C(C(=O)O)c2c(F)cccc2OC(C)C)CC1 (stereo not given)	0.515%
CCCSc1ncc(-c2nccn2CCO)cn1	-12.9%
Cc1nccc(N2CCC(=O)N(Cc3ccc(F)cc3)C(C(C)C)C2)n1 (stereo not given)	-0.449%
CCc1cc(NCCNc2cccnc2)n2nccc2n1	-11.9%
CN(CCc1ccccc1)Cc1cc(C(=O)N2CCCC2(C)C)no1	-9.18%
Cc1ccsc1CN(CCN(C)C)Cc1ccccn1	-16.1%
CCc1c(C)sc(NC(=O)CN2CCN(CC)CC2)c1C(=O)OC	-11.1%
Cc1nc(CN2CCCC2Cn2cncn2)no1 (stereo not given)	-7.01%

Compound	cytotoxicity at 10 µM
Cc1cc(C)n(-c2ccc(CNCc3ccc(C)o3)cn2)n1	-6.57%
CCc1nccn1C1CCCN(C(=O)c2ccc3c(c2)OCO3)C1 (stereo not given)	-12.6%
COCc1cccc(CNC(=O)CN2CCCC2c2noc(C)n2)c1 (stereo not given)	0.762%
CC(Cn1ccnc1)NC(=O)C1(c2ccc3c(c2)OCCO3)CCCC1 (stereo not given)	-2.5%
c1ccc(CN2CCCC2Cn2cncn2)nc1 (stereo not given)	-10.8%
CN1CCOC(CNCc2coc(-c3cccs3)n2)C1 (stereo not given)	-3.71%
Cc1nc(C)n(CC2CCCCN2CC(=O)NC2CCOCC2)n1 (stereo not given)	-9.32%
Cc1noc(C)c1C(=O)N1C[C@H]2CCC[C@@]2(COc2ccccn2)C1	-5.53%
CN(C)C[C@H]1C[C@@H]2CN(C(=O)c3ccno3)C[C@@H]2O1	-6.32%
COc1cccc(CNC(C)c2ccc(-n3ccnc3)cc2)c1OC (stereo not given)	-35.1%
C[C@@H]1C[C@H]2CN(Cc3nccs3)C[C@H]2O1	-1.22%
Cc1cc(CN2CC[C@H]3C[C@H](C(=O)N4CCC(C)CC4)O[C@H]3C2)no1	1.34%
O=C(NCc1ccccn1)[C@@]12CCO[C@@H]1CCN(C1CCCC1)C2	-105%
CN1CCO[C@@H]2CN(C(=O)COc3cccc(Cl)c3)C[C@@H]2C1	-9.58%
Cc1ccc(CN2CCc3ncc(CNS(C)(=O)=O)n3CC2)o1	-9.9%
O=C(c1cccnc1)N1CC[C@H](OCC2CC2)[C@@H]1Cc1cccnc1	-0.53%
Cc1noc(C)c1CN1CCOCC12CCN(c1cnccn1)CC2	-101%
Cn1cc(CN2C[C@@H]3COC[C@]3(CNC(=O)c3ccsc3)C2)cn1	-0.0273%
O=C(COC[C@@]12CCC[C@@H]1CN(C1CCCC1)C2)N1CCCC1	-112%
c1cnc(N2CCC3(CCN(CC4CCOC4)C3)CC2)nc1 (stereo not given)	-0.877%
COCCN1C(=O)[C@@H]2CC[C@H]1CN(C(=O)CCc1n[nH]c(C)c1C)C2	13.5%
Cc1ncc(C(=O)N2C[C@@H]3CC[C@H]2CN(S(=O)(=O)N(C)C)C3)c(C)n1	16.9%
